Measurements from publication PMC6978834 (ACS Central Science, 2019).

Tests used:
[1] = test system: P. falciparum NF54 synchronized asexual parasites; assay: Stage-specificity during the asexual cell cycle; assay type: cell-based, Plasmodium falciparum; conditions: 6 h; data not shown
In short: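 NF54 synchronized to 0–3 hpi by gelatin flotation, then 5% D-sorbitol 3 h later. Plated at 2% hematocrit, 0.5% starting parasitemia. 6 h exposure at 1×, 3× or 10× IC50 starting at 0, 6, 12, 18, 24, 30, 36 or 42 hpi, then cells washed in RPMI and recultured. Giemsa-smear parasitemia at 72 h post-synchronization; survival relative to DMSO. Three independent experiments, one well each; unpaired t test versus DMSO.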

P. falciparum NF54 = assay type: cell-based; conditions: Plasmodium falciparum, NF54, read-out: IC50 P. falciparum proliferation
In short: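 Asynchronous asexual P. falciparum NF54 cultures grown by a standard protocol. Proliferation IC50 determined with DHA as positive and DMSO as negative control. Values are mean IC50 ± SD of at least two independent experiments run in triplicate.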

SMILES | activity on the ring stages [1] | IC50 (P. falciparum NF54)
Clc1ccc2c(N3CCN(CCCN4CCN(c5ccnc6cc(Cl)ccc56)CC4)CC3)ccnc2c1 [piperaquine] | not active | –
C[C@H]1[C@@H](O)O[C@@H]2O[C@@]3(C)CC[C@H]4[C@H](C)CC[C@@H]1[C@@]24OO3 [dihydroartemisinin (DHA), dihydroartemisinin] | – | 5 ± 1 nM
